In the M2OR odorant receptor database:

Key:
Settings in all cases: stereoisomer not certain
[1] = biological target: T1, OR10A3 (Homo sapiens) (UniProt P58181)
T1 sequence (whole entry): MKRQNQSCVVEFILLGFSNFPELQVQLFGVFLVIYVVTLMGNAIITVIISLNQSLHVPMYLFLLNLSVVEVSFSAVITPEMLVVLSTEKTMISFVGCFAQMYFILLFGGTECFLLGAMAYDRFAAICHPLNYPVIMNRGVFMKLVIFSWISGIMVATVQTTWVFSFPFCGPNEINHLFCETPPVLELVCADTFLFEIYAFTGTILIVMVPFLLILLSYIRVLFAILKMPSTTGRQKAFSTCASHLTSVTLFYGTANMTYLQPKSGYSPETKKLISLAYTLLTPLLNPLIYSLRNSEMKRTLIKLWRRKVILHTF
Outline: (§1)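 Transient luciferase assays in mammalian cell lines were common, though methods varied by source. The values come from published papers and their supplementary material, with extra details from the original authors when needed. Responsive refers to a measured signal the original authors judged statistically different from baseline, and non-responsive (inactive) to the remainder.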

[2] = biological target: T2, OR10A4 (Homo sapiens) (UniProt Q9H209)
T2 sequence (whole entry): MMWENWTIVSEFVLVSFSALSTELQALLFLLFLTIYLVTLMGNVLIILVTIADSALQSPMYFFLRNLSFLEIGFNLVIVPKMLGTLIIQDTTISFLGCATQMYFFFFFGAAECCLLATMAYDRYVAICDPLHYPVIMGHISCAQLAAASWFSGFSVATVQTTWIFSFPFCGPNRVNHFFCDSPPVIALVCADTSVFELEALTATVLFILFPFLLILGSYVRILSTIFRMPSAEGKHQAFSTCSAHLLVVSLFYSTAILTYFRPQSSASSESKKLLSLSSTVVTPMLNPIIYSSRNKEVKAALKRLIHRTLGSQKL
Outline: as §1

[3] = biological target: T3, OR10A5 (Homo sapiens) (UniProt Q9H207)
T3 sequence (whole entry): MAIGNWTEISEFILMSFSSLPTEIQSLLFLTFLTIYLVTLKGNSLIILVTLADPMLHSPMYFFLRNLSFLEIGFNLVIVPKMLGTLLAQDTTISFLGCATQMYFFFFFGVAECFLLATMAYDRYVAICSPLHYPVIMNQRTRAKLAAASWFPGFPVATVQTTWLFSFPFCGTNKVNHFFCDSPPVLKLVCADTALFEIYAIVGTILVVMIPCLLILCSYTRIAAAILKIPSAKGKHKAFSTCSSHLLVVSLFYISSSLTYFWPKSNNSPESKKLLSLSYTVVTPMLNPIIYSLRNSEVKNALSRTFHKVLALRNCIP
Outline: as §1

[4] = biological target: T4, OR10A6 (Homo sapiens) (UniProt Q8NH74)
T4 sequence (whole entry): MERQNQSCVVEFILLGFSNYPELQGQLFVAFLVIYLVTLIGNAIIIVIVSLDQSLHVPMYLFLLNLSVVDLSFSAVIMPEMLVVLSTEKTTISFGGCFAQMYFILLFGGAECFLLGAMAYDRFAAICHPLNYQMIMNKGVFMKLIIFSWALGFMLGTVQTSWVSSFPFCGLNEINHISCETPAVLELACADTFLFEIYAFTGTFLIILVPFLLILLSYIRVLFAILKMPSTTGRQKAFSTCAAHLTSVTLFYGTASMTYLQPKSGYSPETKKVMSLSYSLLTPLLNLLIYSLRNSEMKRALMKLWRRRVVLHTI
Outline: as §1

[5] = biological target: T5, OR10A7 (Homo sapiens) (UniProt Q8NGE5)
T5 sequence (whole entry): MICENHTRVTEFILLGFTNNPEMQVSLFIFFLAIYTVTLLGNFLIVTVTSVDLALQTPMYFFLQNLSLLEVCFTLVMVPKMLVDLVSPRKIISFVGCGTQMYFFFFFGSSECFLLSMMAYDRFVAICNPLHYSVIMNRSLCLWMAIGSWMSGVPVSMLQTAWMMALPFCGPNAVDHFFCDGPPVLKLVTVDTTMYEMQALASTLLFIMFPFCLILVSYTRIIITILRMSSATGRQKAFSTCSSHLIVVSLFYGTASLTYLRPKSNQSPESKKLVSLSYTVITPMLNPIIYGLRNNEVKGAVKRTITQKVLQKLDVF
Outline: as §1

[6] = biological target: T6, OR10AD1 (Homo sapiens) (UniProt Q8NGE0)
T6 sequence (whole entry): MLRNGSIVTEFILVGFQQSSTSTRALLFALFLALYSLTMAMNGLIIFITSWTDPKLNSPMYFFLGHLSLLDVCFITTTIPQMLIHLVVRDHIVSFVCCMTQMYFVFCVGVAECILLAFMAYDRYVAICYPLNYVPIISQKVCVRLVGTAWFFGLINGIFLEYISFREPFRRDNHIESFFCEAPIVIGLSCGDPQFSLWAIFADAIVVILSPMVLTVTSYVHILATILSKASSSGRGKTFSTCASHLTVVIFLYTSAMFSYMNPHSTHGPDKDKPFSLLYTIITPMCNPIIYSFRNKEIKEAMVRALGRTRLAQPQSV
Outline: as §1

[7] = biological target: T7, OR10AG1 (Homo sapiens) (UniProt Q8NH19)
T7 sequence (whole entry): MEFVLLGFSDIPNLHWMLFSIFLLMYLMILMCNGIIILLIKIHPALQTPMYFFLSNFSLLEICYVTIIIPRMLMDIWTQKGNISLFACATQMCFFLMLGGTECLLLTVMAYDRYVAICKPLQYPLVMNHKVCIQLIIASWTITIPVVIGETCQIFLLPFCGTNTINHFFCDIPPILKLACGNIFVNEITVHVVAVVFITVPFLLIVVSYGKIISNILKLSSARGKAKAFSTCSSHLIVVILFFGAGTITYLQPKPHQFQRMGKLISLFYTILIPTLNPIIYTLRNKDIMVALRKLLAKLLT
Outline: as §1

[8] = biological target: T8, OR10C1 (Homo sapiens) (UniProt Q96KK4)
T8 sequence (whole entry): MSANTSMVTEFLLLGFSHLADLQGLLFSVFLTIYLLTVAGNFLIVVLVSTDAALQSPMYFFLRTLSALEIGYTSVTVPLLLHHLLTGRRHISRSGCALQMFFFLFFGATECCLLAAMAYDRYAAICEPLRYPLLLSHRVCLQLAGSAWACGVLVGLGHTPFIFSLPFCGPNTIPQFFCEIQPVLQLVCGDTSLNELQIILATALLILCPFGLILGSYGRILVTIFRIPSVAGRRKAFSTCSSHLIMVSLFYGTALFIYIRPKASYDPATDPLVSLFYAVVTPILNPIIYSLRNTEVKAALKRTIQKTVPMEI
Outline: as §1

[9] = biological target: T9, OR10D3 (Homo sapiens) (UniProt Q8NH80)
T9 sequence (whole entry): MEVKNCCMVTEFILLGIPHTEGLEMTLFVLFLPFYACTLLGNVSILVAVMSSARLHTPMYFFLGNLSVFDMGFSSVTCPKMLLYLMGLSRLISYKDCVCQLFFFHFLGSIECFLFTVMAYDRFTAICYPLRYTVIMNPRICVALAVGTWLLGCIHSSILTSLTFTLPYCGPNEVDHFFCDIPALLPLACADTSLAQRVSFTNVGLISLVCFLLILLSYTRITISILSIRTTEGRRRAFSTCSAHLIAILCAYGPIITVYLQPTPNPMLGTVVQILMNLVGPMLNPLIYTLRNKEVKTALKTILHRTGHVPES
Outline: as §1

[10] = biological target: T10, OR10G2 (Homo sapiens) (UniProt Q8NGC3)
T10 sequence (whole entry): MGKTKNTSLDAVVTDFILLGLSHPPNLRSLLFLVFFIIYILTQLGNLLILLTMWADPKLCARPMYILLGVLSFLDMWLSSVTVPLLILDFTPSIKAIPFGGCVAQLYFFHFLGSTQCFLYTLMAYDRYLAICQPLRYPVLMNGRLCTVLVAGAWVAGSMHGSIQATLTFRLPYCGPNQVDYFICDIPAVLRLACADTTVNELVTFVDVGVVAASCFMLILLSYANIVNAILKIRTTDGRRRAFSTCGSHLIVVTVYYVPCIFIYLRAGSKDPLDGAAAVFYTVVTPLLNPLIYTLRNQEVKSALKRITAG
Outline: as §1

[11] = biological target: T11, OR10G3 (Homo sapiens) (UniProt Q8NGC4)
T11 sequence (whole entry): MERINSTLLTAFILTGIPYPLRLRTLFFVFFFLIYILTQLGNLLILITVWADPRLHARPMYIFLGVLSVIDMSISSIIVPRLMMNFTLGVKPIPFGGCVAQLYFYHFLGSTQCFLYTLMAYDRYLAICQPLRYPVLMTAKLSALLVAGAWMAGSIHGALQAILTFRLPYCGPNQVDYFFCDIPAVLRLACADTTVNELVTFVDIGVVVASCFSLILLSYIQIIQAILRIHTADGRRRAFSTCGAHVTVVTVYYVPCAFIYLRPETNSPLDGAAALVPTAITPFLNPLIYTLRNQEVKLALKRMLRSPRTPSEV
Outline: as §1

[12] = biological target: T12, OR10G4 (Homo sapiens) (UniProt Q8NGN3)
T12 sequence (whole entry): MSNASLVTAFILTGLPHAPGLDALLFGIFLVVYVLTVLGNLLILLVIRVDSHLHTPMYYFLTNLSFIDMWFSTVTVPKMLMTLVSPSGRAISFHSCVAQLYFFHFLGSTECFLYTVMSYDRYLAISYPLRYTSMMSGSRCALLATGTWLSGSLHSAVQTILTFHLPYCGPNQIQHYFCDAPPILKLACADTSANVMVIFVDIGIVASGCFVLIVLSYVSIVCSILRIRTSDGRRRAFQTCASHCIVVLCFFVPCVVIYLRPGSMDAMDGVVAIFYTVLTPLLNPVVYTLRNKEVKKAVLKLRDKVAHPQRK
Outline: as §1

[13] = biological target: T13, OR10G6 (Homo sapiens) (UniProt Q8NH81)
T13 sequence (whole entry): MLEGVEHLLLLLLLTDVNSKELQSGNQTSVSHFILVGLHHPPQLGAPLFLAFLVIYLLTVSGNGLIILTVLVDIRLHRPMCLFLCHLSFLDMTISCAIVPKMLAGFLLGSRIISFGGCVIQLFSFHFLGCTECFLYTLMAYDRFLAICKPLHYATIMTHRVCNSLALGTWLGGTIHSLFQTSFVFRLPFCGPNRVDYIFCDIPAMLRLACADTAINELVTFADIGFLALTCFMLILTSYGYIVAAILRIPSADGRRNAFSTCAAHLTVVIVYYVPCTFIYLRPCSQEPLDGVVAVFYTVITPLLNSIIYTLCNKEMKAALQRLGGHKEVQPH
Outline: as §1

[14] = biological target: T14, OR10G7 (Homo sapiens) (UniProt Q8NGN6)
T14 sequence (whole entry): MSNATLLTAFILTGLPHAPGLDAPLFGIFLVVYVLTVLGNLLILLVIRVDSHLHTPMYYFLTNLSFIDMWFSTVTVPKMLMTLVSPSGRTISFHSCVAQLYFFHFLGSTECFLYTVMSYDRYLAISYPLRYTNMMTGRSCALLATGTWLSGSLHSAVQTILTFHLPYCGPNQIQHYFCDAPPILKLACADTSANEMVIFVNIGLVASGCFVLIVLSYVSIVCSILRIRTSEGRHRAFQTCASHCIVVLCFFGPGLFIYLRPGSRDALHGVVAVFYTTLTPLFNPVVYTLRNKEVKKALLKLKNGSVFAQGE
Outline: as §1

[15] = biological target: T15, OR10G8 (Homo sapiens) (UniProt Q8NGN5)
T15 sequence (whole entry): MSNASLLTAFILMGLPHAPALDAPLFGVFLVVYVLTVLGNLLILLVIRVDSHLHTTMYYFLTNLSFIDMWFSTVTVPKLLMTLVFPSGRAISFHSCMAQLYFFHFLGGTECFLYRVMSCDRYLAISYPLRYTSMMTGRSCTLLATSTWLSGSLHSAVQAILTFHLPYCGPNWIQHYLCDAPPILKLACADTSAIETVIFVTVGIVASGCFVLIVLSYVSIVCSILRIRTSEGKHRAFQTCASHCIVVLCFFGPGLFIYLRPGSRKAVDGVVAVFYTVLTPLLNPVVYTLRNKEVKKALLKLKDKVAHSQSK
Outline: as §1

[16] = biological target: T16, OR10G9 (Homo sapiens) (UniProt Q8NGN4)
T16 sequence (whole entry): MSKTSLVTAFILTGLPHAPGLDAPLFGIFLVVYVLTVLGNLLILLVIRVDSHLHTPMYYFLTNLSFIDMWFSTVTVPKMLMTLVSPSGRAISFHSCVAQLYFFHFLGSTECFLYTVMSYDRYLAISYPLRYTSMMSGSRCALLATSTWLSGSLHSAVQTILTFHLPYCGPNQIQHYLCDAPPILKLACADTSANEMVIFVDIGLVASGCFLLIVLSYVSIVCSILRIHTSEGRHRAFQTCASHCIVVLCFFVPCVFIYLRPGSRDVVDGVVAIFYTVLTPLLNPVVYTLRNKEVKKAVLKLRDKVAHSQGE
Outline: as §1

[17] = biological target: T17, OR10H1 (Homo sapiens) (UniProt Q9Y4A9)
T17 sequence (whole entry): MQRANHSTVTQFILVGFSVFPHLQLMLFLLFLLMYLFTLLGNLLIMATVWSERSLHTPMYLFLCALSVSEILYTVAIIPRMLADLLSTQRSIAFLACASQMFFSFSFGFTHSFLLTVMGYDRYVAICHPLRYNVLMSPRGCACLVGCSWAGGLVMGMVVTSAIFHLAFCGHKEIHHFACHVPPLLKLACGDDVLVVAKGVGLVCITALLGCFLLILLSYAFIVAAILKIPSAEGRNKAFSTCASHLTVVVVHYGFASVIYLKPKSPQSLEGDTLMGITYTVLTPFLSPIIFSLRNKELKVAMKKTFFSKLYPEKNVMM
Outline: as §1

[18] = biological target: T18, OR10H2 (Homo sapiens) (UniProt O60403)
T18 sequence (whole entry): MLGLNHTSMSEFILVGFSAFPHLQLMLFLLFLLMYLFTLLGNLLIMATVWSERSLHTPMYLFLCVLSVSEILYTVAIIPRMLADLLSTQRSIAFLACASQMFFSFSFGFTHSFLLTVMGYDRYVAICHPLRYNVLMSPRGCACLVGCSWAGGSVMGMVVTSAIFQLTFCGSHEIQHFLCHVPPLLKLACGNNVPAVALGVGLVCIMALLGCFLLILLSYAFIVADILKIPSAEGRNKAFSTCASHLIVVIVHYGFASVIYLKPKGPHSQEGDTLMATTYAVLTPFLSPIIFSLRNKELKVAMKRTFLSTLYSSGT
Outline: as §1

[19] = biological target: T19, OR10H3 (Homo sapiens) (UniProt O60404)
T19 sequence (whole entry): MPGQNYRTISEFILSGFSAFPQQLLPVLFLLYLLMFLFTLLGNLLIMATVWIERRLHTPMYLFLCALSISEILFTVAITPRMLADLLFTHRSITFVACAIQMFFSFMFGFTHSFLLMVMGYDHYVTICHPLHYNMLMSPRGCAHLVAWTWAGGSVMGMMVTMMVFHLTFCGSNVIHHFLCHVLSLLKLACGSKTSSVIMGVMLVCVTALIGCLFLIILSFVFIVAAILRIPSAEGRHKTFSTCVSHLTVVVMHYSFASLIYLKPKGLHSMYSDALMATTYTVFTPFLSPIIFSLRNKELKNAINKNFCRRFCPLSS
Outline: as §1

Measured: odorant receptor agonist call;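 note: active if original authors judged signal statistically different from baseline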

Cc1cnc(C)c(C)n1
inactive: all assays above
